Most compounds without a hit are left out; they make up all but 0.38% or so of the library.
STK33 kinase inh: inhibitors of human STK33 kinase | purified STK33, MBP phosphorylation, ADP-Glo luminescence | inhibition, % at 10 µM | 320,000 tested, 0.073% active | Q9BYT3;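 active = inhibition at or above 25%, using the most active replicate where run in duplicate; inactive = inhibition below 25%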
Target sequence (Q9BYT3 whole entry, looked up): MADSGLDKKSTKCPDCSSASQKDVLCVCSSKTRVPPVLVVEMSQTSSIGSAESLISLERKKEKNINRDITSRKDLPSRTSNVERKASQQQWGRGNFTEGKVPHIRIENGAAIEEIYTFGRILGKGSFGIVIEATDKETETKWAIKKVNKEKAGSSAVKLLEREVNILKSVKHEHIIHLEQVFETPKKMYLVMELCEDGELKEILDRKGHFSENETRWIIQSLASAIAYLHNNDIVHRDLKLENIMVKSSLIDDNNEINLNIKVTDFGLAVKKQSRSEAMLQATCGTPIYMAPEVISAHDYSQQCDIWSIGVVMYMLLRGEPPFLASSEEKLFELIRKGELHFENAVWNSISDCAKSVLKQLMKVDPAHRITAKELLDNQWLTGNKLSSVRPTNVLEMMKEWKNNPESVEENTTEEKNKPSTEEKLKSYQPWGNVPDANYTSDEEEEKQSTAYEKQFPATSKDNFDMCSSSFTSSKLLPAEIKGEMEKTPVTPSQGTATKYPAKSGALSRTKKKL
proCasp3 act: activators of human procaspase-3; recombinant procaspase-3 D3A, Ac-DEVD-pNA absorbance 405 nm; activation, % at 8.5 µM; 330,000 tested, 0.11% active; AID 463141;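 active = activation above the mean of all tested compounds plus 3 SD, cut at about 21% in these data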;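 note: 0% = DMSO alone and 100% = DMSO wells spiked with extra 5 µM PC-3 D3A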
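Assay system: Autoprocessing-dead procaspase-3 D3A mutant enzyme; also added: Ac-DEVD-pNA; doses: one concentration, 8.5 µM nominal, 0.8% DMSO; times: 1 h compound preincubation, 2 h substrate hydrolysis at 25 °C; technique: 405 nm absorbance of p-nitroaniline, reads at 0 and 120 min; measure: % activation between DMSO and enzyme-spiked controls; repeats: single replicate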
proCasp7 act: counter-screen for procaspase-3 activators: activators of human procaspase-7. 330,000 tested, 0.093% active. recombinant procaspase-7, Ac-DEVD-pNA absorbance 405 nm; D23A/D198A/D206A triple mutant, cannot self-cleave; scale: DMSO 0, 5 µM enzyme 100. P55210. activation, % at 8.5 µM;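 active = percent activation above the screen-wide mean plus 3 SD, cut at about 25% in these data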
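Assay system – Uncleavable procaspase-7 mutant enzyme · Quantity – 2 µM procaspase-7 mutant as dispensed · Times – 1 h preincubation, 2 h reaction · Dosing – single nominal 8.5 µM compound dose, 0.8% DMSO final · Buffer or medium – Zinc-free 50 mM HEPES buffer, pH 7.4, with NaCl and Triton X-100 · Detection – Epi-absorbance of released pNA at 405 nm, two timepoints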
GSK3B inh: inhibitors of human GSK3beta kinase | GST-GSK3beta kinase, ADP-Glo luminescence, 60 min; stronger effect = lower value | AID 2097 | 300,000 tested, 0.038% active | activity score (negative = inhibition), % at 10 µM;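 active = more than half of replicate wells score below -50%, meaning over 50% inhibition versus plate controls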;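 note: 0% = median DMSO wells and -100% = median GW8510 positive control wells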
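Assay system: GST-tagged human GSK3beta kinase, cell-free; Input: 1.6 ng GSK3beta; Medium: Tris/MgCl2 kinase buffer; Timing: 60 min enzyme reaction, room temperature; Signal: ADP-Glo luminescence quantifying ADP generated by kinase; Evaluation: score relative to plate controls; Benchmarks: DMSO neutral wells and GW8510 at 20 µM as positive.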
Bfl-1 A1 inh: inhibitors of the anti-apoptotic protein A1, read as caspase activation; MEF A1-2A-BIM cells, Caspase-Glo 3/7 luminescence, 3 h; percent of clofoctol response, vehicle zero; 330,000 tested, 0.066% active; caspase activation, % (test concentration not listed);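 active = over half of replicate activation scores above 10%, or exactly half above 10 with the replicate mean above 10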
GSK3 alpha inh: human GSK-3 alpha kinase inhibition; ADP-Glo luminescence, 60 min; inhibition, % at 10 µM; 320,000 tested, 0.1% active; AID 2650;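 active = more than half of replicates show inhibition above 20%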;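 note: GST-tagged GSK-3 alpha with peptide substrate and 25 µM ATP; 0% = DMSO neutral wells and 100% = GW8510 positive control wells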
PC3 dual counter: counter-screen: procaspase-3 (human) activation; shares compounds with proCasp7 act; 290 tested, under 10 active; activation, % at 8.5 µM; recombinant PC-3 D3A, Ac-DEVD-pNA absorbance 405 nm; aspartates 9, 28, 175 changed to alanine; 100% = enzyme control;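 active = mean percent activation across triplicates above a set limit taken from the earlier primary procaspase-3 screen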;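 note: 0% = DMSO wells and 100% = DMSO wells with 5 µM added PC-3 D3A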
Procasp7 act: procaspase-7 (human) activation, dual activator confirmation; shares compounds with proCasp7 act; recombinant procaspase-7, Ac-DEVD-pNA absorbance 405 nm; D23A/D198A/D206A mutant that cannot self-cleave; activation, % at 8.5 µM; 290 tested, under 10 active; AID 493115;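 active = mean activation above a set limit carried over from the earlier primary screen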;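 note: 0% = DMSO only and 100% = DMSO with added 5 µM PC-7 enzyme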
An asterisk follows results filed as active; nt = no result given.

SMILES	STK33 kinase inh	proCasp3 act	proCasp7 act	GSK3B inh	Bfl-1 A1 inh	GSK3 alpha inh	PC3 dual counter	Procasp7 act
CCOc1cc(-c2c(C#N)c(N)nc3c2CCc2ccccc2-3)ccc1O	0.3	3.0	26.3*	-0.8	0.2	-2.4	-0.1	-4.9
C/C(=N\NC(=O)c1ccc(O)cc1)c1cccc(NC(=O)c2ccc(Cl)cc2)c1	0.6	1.5	3.6	-1.6	-1.3	-3.4	nt	nt
COc1ccc(/C=C2\OC(=O)c3c(OC)cccc32)cc1OC	-0.4	-19.4	89.3*	0.7	0.5	-1.4	-27.4	-35.3
CC(=O)C(C)n1c(CN2CCN(C(=O)c3ccco3)CC2)nc2c1c(=O)n(C)c(=O)n2C (centres undefined)	1.8	-2.3	0.8	2.0	-0.6	-2.3	nt	nt
O=C(Nc1ccc(Cl)cc1)ON=C1CCCC1	-0.7	3.9	-7.7	-1.4	-0.2	-3.7	nt	nt
O=C(Cc1cc(=O)oc2cc(O)ccc12)NC(Cc1ccc(Cl)cc1)C(=O)O (centres undefined)	-1.0	19.5	26.9*	-4.1	0.1	3.6	-30.4	-35.9
O=C(CSc1nnc(CNC(=O)c2ccc(F)cc2)o1)Nc1nccs1	1.1	10.3	-3.5	0.8	-0.2	-0.3	nt	nt
COc1ccc(C=C2C(=O)OC(C)(C)OC2=O)cc1OC	8.9	2.6	4.5	-2.7	0.1	11.6	nt	nt
Cc1ccc(S(=O)(=O)Nc2cc3c4c(c2)CCC(=O)N4CCC3)cc1	0.6	0.1	3.4	-1.7	0.2	0.0	nt	nt
CCN1CCN(CCCNC(=O)c2ccc(/C=C3/Oc4ccccc4N(Cc4cccc(C)c4)C3=O)cc2)CC1	0.5	8.1	27.5*	-16.1	0.4	0.6	-28.6	-35.5
COc1ccc(CNC(=O)C2CCN(c3cc(C(=O)Nc4cccc(OC)c4)ccn3)CC2)cc1	0.3	6.1	52.9*	-0.2	0.5	-0.5	0.2	3.6
O=C(O)C(Sc1ccncn1)c1ccccc1 (centres undefined)	0.2	-6.7	-3.0	-2.7	-0.2	-0.6	nt	nt
Oc1ccc(-c2nnc(SCc3ccccc3)o2)cc1	-0.6	6.5	0.2	nt	-0.4	18.7	nt	nt
O=C(NC(NC1CCS(=O)(=O)C1)C(=O)c1ccccc1)c1ccc(Cl)cc1 (centres undefined)	-0.1	5.5	47.0*	1.3	0.6	-1.0	1.7	2.6
Nc1nc(NCC2CCCO2)nc(Nc2cccc(F)c2)c1[N+](=O)[O-] (centres undefined)	-1.0	-5.6	3.0	-12.4	-0.2	-2.5	nt	nt
COC(=O)c1ccc(CNC(=O)c2ccc(S(=O)(=O)N(C)c3ccccc3OC)cc2)cc1	-0.6	8.1	3.8	nt	0.2	-3.0	nt	nt
CN(C)/C=C1\C(=O)Nc2ccccc21	-0.8	2.4	5.5	1.5	0.1	1.2	nt	nt
CCOC(=O)C1CCN(C(=O)c2cccc(S(=O)(=O)N3c4ccccc4CC3C)c2)CC1 (centres undefined)	-1.7	8.2	-8.2	nt	0.1	-0.1	nt	nt
Cc1cccc(NC(=O)c2ccccc2NC(=O)c2ccco2)c1	5.7	4.5	-0.9	-16.9	0.8	2.8	nt	nt
CCCCN(C)CCCNC(=O)c1cn(C)c2ccc(S(=O)(=O)N(C)C3CCCCC3)cc2c1=O	0.1	4.8	1.0	0.7	-0.3	-3.7	nt	nt
Cc1ccc(Nc2nc(=O)c3cccnc3s2)c(Br)c1	0.4	1.9	-4.2	-1.4	-0.9	1.2	nt	nt
Cc1ccc2nc(-c3ccc(NC(=O)C(C)Sc4nncs4)cc3)sc2c1 (centres undefined)	0.0	3.0	29.9*	2.9	-1.5	-3.2	1.5	-2.2
N#Cc1c(-c2ccccc2)nc(-c2ccncc2)[nH]c1=O	10.5	-1.8	-8.9	-3.2	2.7	nt	nt	nt
COc1ccc(-c2cc3nc(-c4ccccc4)cc(N4CCC(O)CC4)n3n2)cc1	-0.6	-2.4	32.4*	-4.0	-0.7	-3.4	-0.8	-5.5
COc1ccc2ccccc2c1CNC(=O)CC1C(=O)NCCN1CC(C)(C)C (centres undefined)	-1.3	-3.3	4.2	4.7	-0.6	1.2	nt	nt
SMILES	STK33 kinase inh	proCasp3 act	proCasp7 act	GSK3B inh	Bfl-1 A1 inh	GSK3 alpha inh	PC3 dual counter	Procasp7 act
O=C(CN1C(=O)CSc2ccccc21)N/N=C/c1ccco1	-1.6	8.3	-1.0	1.0	0.0	-17.6	nt	nt
COC(=O)C1=C(C)NC(C)=C(C(=O)OC)C1C(=O)OCCN1C(=O)c2ccccc2C1=O	-0.4	-13.0	44.4*	1.8	0.8	-1.8	1.6	-0.1
O=C(NCCCN1CCOCC1)c1ccc(/C=C2\Oc3ccccc3N(Cc3ccccc3F)C2=O)cc1	-0.8	22.3*	49.6*	-7.9	0.7	-1.5	-29.3	-35.7
CN(C)c1nc(-c2cccs2)cc(C(F)(F)F)c1C#N	0.7	-7.2	39.0*	-4.1	-0.6	2.6	-31.5	-35.8
COc1ccc(-c2cc3nc(-c4ccccc4)cc(N4CCCC(O)C4)n3n2)cc1 (centres undefined)	-1.9	28.9*	58.4*	-2.1	1.6	-5.2	-1.6	-5.1
Cn1nc(C(=O)NNC(=O)c2cccc(Cl)c2)c2ccccc2c1=O	-0.6	10.1	25.9*	nt	0.4	1.5	2.4	-0.8
O=C(N/N=C/c1c[nH]c2ccccc12)c1cc(-c2ccc3ccccc3c2)n[nH]1	5.3	9.3	30.6*	2.7	0.0	1.7	2.9	-1.2
CCN(CC)S(=O)(=O)c1ccc2c(c1)c(=O)c(C(=O)N1CCN(c3ccccn3)CC1)cn2C	1.5	4.2	1.7	1.6	0.0	0.0	nt	nt
Cc1ccc(S(=O)(=O)c2cc(C#N)c(=O)[nH]c2N)cc1	-0.7	14.4	28.2*	1.4	0.8	-3.6	-28.4	-34.9
O=C(Nc1cccc(O)c1)c1cccc(S(=O)(=O)N2CCCC2)c1	-0.7	-6.9	25.7*	-3.1	-4.2	-0.9	1.0	0.8
CC(C)c1nnc(NC(=O)C2CCCN2C(=O)Nc2cccc(Cl)c2)s1 (centres undefined)	-0.3	2.5	6.8	0.7	0.2	-2.1	nt	nt

Screening data (PubChem BioAssay)
